Consider four compounds from ChEMBL document CHEMBL5584363, “Euphane and Tirucallane Triterpenes with Trypanocidal Activity from Euphorbia desmondii” (J Nat Prod, 2024).

Data set [1] in a line: Effect on Trypanosoma cruzi epimastigotes Y (ATCC 50832) expressing GFP proliferation assessed as increase in cell proliferation at 0.3 uM incubated for 72 hrs by XTT assay relative to control. It is filed as functional. An outline of the steps: (§1)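 Y-strain epimastigotes kept in LIT medium with 10% heat-inactivated FBS at 28 °C; log-phase cells used. 1.5 × 10^5 parasites per well. Exposure at 10 μM (screen) or six concentrations from 10–0.3 μM for 72 h at 28 °C, with benznidazole control. XTT/PMS added for 2.5 h at 28 °C, then MeOH fixation and A490. Viability given as % of vehicle, or IC50. Triplicate, at least two independent experiments.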
In general terms: Tetrazolium assays rely on reduction of a dye to a coloured formazan, in cell work by metabolically active cells.

In data set [2] the test system is Trypanosoma cruzi. In words: Antitrypanosomal activity against Trypanosoma cruzi epimastigotes Y (ATCC 50832) expressing GFP at 10 uM incubated for 72 hrs by XTT assay. It counts as functional, organism-based. The procedure, abridged: as §1
Data set [3] concerns Trypanosoma cruzi. Put plainly: Antitrypanosomal activity against Trypanosoma cruzi […] Y (ATCC 50832) expressing GFP infected in mouse RAW264.7 cells assessed as inhibition of parasite replication measured after 6 days by FACS analysis. It is filed as functional, organism-based. The note with it: time 6.0 day. The procedure, abridged:
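RAW264.7 cells seeded at 40,000 or 10,000 cells/mL and left to adhere 24 h. Infected with swim-out trypomastigotes at multiplicity 10. Next day free parasites washed off and compound added in RPMI with 2% FBS. After 6 days, released GFP parasites fixed in 4% paraformaldehyde 1 h and counted by FACS. Run in triplicate with DMSO and benznidazole controls.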
On the technique in general: A flow cytometer gives signals particle by particle.

The subject of data set [4] is Trypanosoma cruzi. Put plainly: Antitrypanosomal activity against Trypanosoma cruzi trypomastigotes Y (ATCC 50832) expressing GFP infected in CCL39 cells assessed as reduction in parasite replication measured after 1 hr by microscopy. It counts as functional, organism-based. An outline of the steps: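 CCL39 fibroblasts seeded at 20,000 cells/mL and left to adhere 24 h. Infected with trypomastigotes at multiplicity 10. Next day free parasites washed off and compound added in RPMI with 2% hiFBS. On day 4 after infection, cells fixed in 4% paraformaldehyde for 1 h and imaged by brightfield and GFP fluorescence microscopy.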

A short description of data set [5]: Selectivity index, ratio of IC50 for mouse RAW264.7 cells to IC50 for antitrypanosomal activity against Trypanosoma cruzi […] Y (ATCC 50832) expressing GFP infected in mouse RAW264.7 cells assessed as inhibition of parasite replication. It counts as toxicity, cell-based. The note with it: read-out: Ratio IC50.
Data set [6] deals with Trypanosoma cruzi. Put plainly: Antitrypanosomal activity against Trypanosoma cruzi epimastigotes Y (ATCC 50832) expressing GFP incubated for 72 hrs by XTT assay. It counts as functional, organism-based. An outline of the steps:
as §1

Data set [7] can be described thus: Selectivity index, ratio of IC50 for mouse RAW264.7 cells to IC50 for antitrypanosomal activity against Trypanosoma cruzi epimastigotes Y (ATCC 50832) expressing GFP. It is filed as toxicity. The following applies: read-out: Ratio IC50.
A short description of data set [8]: Cytotoxicity against mouse RAW264.7 cells assessed as reduction in cell viability. It is filed as toxicity, cell-based.

Structures are written as SMILES. Active and inactive are the calls of the source. The calls are words filed in the database; no cut-off is given here.

As for `C[C@@H](C/C=C/C(C)(C)OO)[C@@H]1CC[C@]2(C)C3=C(C(OO)C[C@@]12C)[C@@]1(C)CC[C@H](O)C(C)(C)[C@@H]1CC3=O` (some centres not stated), the Activity in data set [1] is on record as 15%. In the data set with Trypanosoma cruzi [2], the outcome was Active.

In the case of `C[C@H](C/C=C/C(C)(C)OO)[C@@H]1CC[C@]2(C)C3=C(CC[C@@]12C)[C@@]1(C)CC[C@H](O)C(C)(C)[C@@H]1CC3=O`, the inhibition result in the data set on Trypanosoma cruzi [3] is “Dose-Dependent Effect”. Also, the outcome in the data set with Trypanosoma cruzi [4] was Active. Besides, the selectivity ratio in data set [5] is greater than 10.

What is called IC50 is the midpoint of a concentration-inhibition curve. With `CC(=O)CCC[C@H](C)[C@@H]1CC[C@]2(C)C3=C(C(=O)C[C@@]12C)[C@@]1(C)CC[C@H](O)C(C)(C)[C@@H]1CC3=O`, in data set [1], the Activity was 15%. Also, the values for the IC50 (in the data set on Trypanosoma cruzi [6]; in data set [8]) were 3.7 µM and 24.4 µM, respectively. In addition, the selectivity ratio in data set [7] came to 6.6. In the data set on Trypanosoma cruzi [2], the outcome was Active.

`CC(C)=CCC[C@@H](C)[C@@H]1CC[C@]2(C)C3=C(C(=O)C[C@@]12C)[C@@]1(C)CC[C@H](O)C(C)(C)[C@@H]1C[C@H]3O`: in data set [1], the Activity is given as 15%. Further, the result in the data set with Trypanosoma cruzi [2] was Active.
